Calls of active or inactive are those of the source. The calls are words filed in the database; no cut-off is given here.
Columns and labels:
[1] = molecular target: T1, Dihydrolipoyl dehydrogenase, mitochondrial (Sus scrofa) (UniProt P09623); assay: The second order rate constant of the pig heart LipDH (lipoamide dehydrogenase) catalyzed NADH oxidation.
T1 sequence (whole entry): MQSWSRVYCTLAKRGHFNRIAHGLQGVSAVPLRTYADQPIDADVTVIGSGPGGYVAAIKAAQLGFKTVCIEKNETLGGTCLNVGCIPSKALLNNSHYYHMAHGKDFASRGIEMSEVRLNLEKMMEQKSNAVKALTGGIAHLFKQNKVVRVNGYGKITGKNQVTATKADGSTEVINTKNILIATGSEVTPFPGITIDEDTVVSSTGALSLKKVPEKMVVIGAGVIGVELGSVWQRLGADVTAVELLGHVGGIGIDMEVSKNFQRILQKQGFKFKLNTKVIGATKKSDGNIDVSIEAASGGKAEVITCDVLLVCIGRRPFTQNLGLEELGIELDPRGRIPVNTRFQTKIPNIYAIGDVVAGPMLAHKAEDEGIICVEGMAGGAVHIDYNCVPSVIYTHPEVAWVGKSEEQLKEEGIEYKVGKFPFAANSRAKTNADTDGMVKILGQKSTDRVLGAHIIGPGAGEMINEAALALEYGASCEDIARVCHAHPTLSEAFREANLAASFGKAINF
How it was run: (§1)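 Recombinant T. cruzi LipDH (E. coli, purified) or pig heart LipDH, 0.1–2.5 µg/mL. Buffer was 50 mM potassium phosphate, 1 mM EDTA, pH 7.0, with 100 µM NADH and naphthoquinone at 10 µM–1.2 mM; all assays carried equal DMSO. Run at 31 °C, started with enzyme, NADH decrease followed at 340 nm. Km and Vmax from Lineweaver–Burk plots. At least duplicate.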

[2] = tested on: Dihydrolipoyl dehydrogenase (Trypanosoma cruzi); assay: The second order rate constant of the TcLipDH (Trypanosoma cruzi lipoamide dehydrogenase) catalyzed NADH oxidation.
[3] = molecular target: T1, Dihydrolipoyl dehydrogenase, mitochondrial (Sus scrofa); assay: Ratio of cytochrome c reduction and NADH oxidation by pig heart LipDH (lipoamide dehydrogenase) at 50 uM concentration, in cytochrome c assay
How it was run: (§2)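 T. cruzi or pig heart LipDH in 50 mM potassium phosphate pH 7.0 with 100 µM NADH, 50 µM cytochrome c and 50 µM naphthoquinone at 31 °C. Cytochrome c reduction read at 550 nm; NADH oxidation measured at 340 nm in the same conditions without cytochrome c. One-electron reduction % = cytochrome c rate ÷ (2 × NADH rate). At least duplicate.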

Leishmania donovani = assay: In vitro antiparasitic activity against Leishmania donovani was tested by sigmoidal regression analysis; assay type: functional
How it was run: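 Mouse peritoneal macrophages (female CD1, starch-elicited, harvested 24 h) infected with L. donovani amastigotes (strain MHOM/ET/67/L82, hamster spleen) or T. cruzi Y-strain trypomastigotes (5:1, from MDCK overlay). Infected cells exposed to a 3-fold dilution series in quadruplicate for 5 days (L. donovani) or 3 days (T. cruzi). Giemsa-stained slides scored for % macrophages cleared of amastigotes versus untreated cultures. ED50 by sigmoidal regression.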

Trypanosoma cruzi [4] = assay: Ratio of cytochrome c reduction and NADH oxidation by TcLipDH (Trypanosoma cruzi lipoamide dehydrogenase) at 50 uM concentration, in cytochrome c assay; how it was run: as §2
[5] = molecular target: T1, Dihydrolipoyl dehydrogenase, mitochondrial (Sus scrofa); assay: Ratio of cytochrome c reduction and NADH oxidation by pig heart LipDH (pig heart lipoamide dehydrogenase) at 50 uM concentration, cytochrome c assay; how it was run: as §2
[6] = molecular target: T1, Dihydrolipoyl dehydrogenase, mitochondrial (Sus scrofa); assay: Second order rate constant of the pig heart LipDH (lipoamide dehydrogenase) catalyzed NADH oxidation.; how it was run: as §1
Trypanosoma cruzi [7] = assay: Vmax is the maximum velocity of the TcLipDH (Trypanosoma cruzi lipoamide dehydrogenase) catalyzed NADH oxidation
How it was run: (§3)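 Recombinant TcLipDH expressed in E. coli, 0.1–2.5 µg/mL. 50 mM potassium phosphate, 1 mM EDTA, pH 7.0, 31 °C, with 100 µM NADH and naphthoquinone varied from 10 µM to 1.2 mM. DMSO was constant in all assays. NADH decrease followed at 340 nm. Km, Vmax and kcat came from Lineweaver-Burk plots, with kcat/Km derived. At least duplicate.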

Trypanosoma cruzi [8] = assay: The Michaelis-Menten constant for NADH oxidation by TcLipDH (Trypanosoma cruzi lipoamide dehydrogenase)
Trypanosoma cruzi [9] = assay: The second order rate constant of the TcLipDH (Trypanosoma cruzi lipoamide dehydrogenase) catalyzed NADH oxidation.; how it was run: as §3
Trypanosoma brucei [10] = assay: In vitro antiparasitic activity against Trypanosoma brucei was tested by sigmoidal regression analysis
[11] = molecular target: Trypanothione reductase (Trypanosoma cruzi) (UniProt P28593); assay: The second order rate constant of the TcTR (Trypanosoma cruzi trypanothione reductase) catalyzed […].
How it was run: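 Recombinant TcTR (0.6 U) in 20 mM Hepes, 1 mM EDTA, 0.15 M KCl, pH 7.25 at 22 °C, with 200 µM NADPH and naphthoquinone at five concentrations (0–100 µM) in 1% DMSO. NADPH oxidation at 340 nm; intrinsic oxidase rate not subtracted. Km and Vmax from nonlinear Michaelis–Menten fit; kcat and kcat/Km calculated.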

Trypanosoma brucei [12] = assay: In vitro antiparasitic activity against Trypanosoma brucei was tested by sigmoidal regression analysis at 30 uM; IA is inactive; assay type: functional, organism-based
How it was run: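 T. b. brucei S427 bloodstream trypomastigotes at 2 × 10⁵/mL in HMI-18 medium, in triplicate, with a 3-fold dilution series starting at 30 µM. Incubated 3 days at 37 °C in 5% CO₂. Pentamidine served as positive control. Viability read by tetrazolium colorimetric assay on day 3. ED50 by sigmoidal regression.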

[13] = molecular target: Trypanothione reductase (Trypanosoma cruzi) (UniProt P28593); assay: Rate of NADPH oxidation by TcTR in presence of 100 uM NQ was determined in comparison to intrinsic oxidase activity
How it was run: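 Quinone reductase activity of recombinant TcTR measured as NADPH oxidation at 340 nm. Buffer was 20 mM Hepes, 1 mM EDTA, 0.15 M KCl, pH 7.25, with 250 µM NADPH at 25 °C. Rate with naphthoquinone (100 µM for line 8, 25 µM for line 9) divided by intrinsic oxidase rate of enzyme plus NADPH alone. Mean of at least two measurements.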

Trypanosoma cruzi [14] = assay: The second oder rate constant of the TcLipDH (Trypanosoma cruzi lipoamide dehydrogenase) catalyzed NADH oxidation.; how it was run: as §1
Trypanosoma cruzi [15] = tested on: Trypanosoma cruzi

Trypanothione reductase (Trypanosoma cruzi), sequence (P28593 whole entry, looked up): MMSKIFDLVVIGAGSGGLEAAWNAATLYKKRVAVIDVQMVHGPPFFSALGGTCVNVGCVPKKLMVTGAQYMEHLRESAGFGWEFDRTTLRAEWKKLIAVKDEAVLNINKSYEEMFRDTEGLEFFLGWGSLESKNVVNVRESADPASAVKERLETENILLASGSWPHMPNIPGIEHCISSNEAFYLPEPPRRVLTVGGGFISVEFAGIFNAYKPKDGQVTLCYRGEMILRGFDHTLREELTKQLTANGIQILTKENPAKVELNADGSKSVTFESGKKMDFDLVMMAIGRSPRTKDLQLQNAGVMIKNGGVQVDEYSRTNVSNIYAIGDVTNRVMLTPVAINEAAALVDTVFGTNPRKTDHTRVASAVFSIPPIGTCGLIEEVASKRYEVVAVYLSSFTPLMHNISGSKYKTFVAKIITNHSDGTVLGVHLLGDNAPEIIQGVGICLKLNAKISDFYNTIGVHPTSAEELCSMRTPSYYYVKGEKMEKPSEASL

| SMILES | k cat/Km [2] | k cat/Km [1] | Reduction [3] | ED50 (Leishmania donovani) | Reduction (Trypanosoma cruzi [4]) | Km (Trypanosoma cruzi [8]) | also measured |
| --- | --- | --- | --- | --- | --- | --- | --- |
| CC1=C(CCC(=O)O)C(=O)c2ccccc2C1=O | 6.6 10e4 M-1 s-1 | – | – | > 30 µM | 3% | – | Reduction [5]: 0.5%; k cat/Km [6]: 3.2 10e4 M-1 s-1 |
| CC1=CC(=O)c2c(O)cccc2C1=O | – | 29 10e4 M-1 s-1 | 15.4% | – | 26.1% | 40 µM | Vmax (Trypanosoma cruzi [7]): 22.9 µM/min/mg; k cat/Km (Trypanosoma cruzi [9]): 48 10e4 M-1 s-1 |
| CC1=C(NCCCN2CCN(CCCN)CC2)C(=O)c2ccccc2C1=O | – | – | – | – | – | – | ED50 (Trypanosoma brucei [10]): > 12.5 µM |
| CC1=CC(=O)c2ccccc2C1=O | – | – | 8.1% | – | 12.7% | 170 µM | k cat/Km [11]: 1 10e4 M-1 s-1; IA (Trypanosoma brucei [12]): inactive; k cat/Km [6]: 13 10e4 M-1 s-1 |
| CC1=C(CCC(=O)NCCCN2CCN(C)CC2)C(=O)c2c(O)cccc2C1=O | – | 6.1 10e4 M-1 s-1 | 0.6% | – | 1.9% | – | – |
| CC1=C(CCC(=O)NCCCN2CCN(C)CC2)C(=O)c2ccccc2C1=O | 3 10e4 M-1 s-1 | 2.6 10e4 M-1 s-1 | 0.8% | > 30 µM | 1.6% | – | x fold [13]: 7 |
| CC1=C(CCCNC(=O)OC(C)(C)C)C(=O)c2c(O)cccc2C1=O | – | 3.5 10e4 M-1 s-1 | – | 10 µM | – | 30 µM | Vmax (Trypanosoma cruzi [7]): 8.24 µM/min/mg; k cat/Km (Trypanosoma cruzi [14]): 23 10e4 M-1 s-1 |
| CC1=C(CCC(=O)NCCCN2CCN(CCCNC(=O)CCC3=C(C)C(=O)c4ccccc4C3=O)CC2)C(=O)c2ccccc2C1=O | – | – | – | > 46 µM | – | – | k cat/Km [11]: 4.4 10e4 M-1 s-1; x fold (Trypanosoma cruzi [15]): 1000 µM |

Continued, in another order:

| k cat/Km [2] | SMILES | k cat/Km [1] | Reduction [3] | ED50 (Leishmania donovani) | Reduction (Trypanosoma cruzi [4]) | Km (Trypanosoma cruzi [8]) | also measured |
| --- | --- | --- | --- | --- | --- | --- | --- |
| 10.2 10e4 M-1 s-1 | CC1=C(CCC(=O)O)C(=O)c2c(O)cccc2C1=O | 2.4 10e4 M-1 s-1 | 1.6% | 72 µM | 6.6% | – | – |
| 8.4 10e4 M-1 s-1 | CC1=C(CCCNC(=O)OC(C)(C)C)C(=O)c2ccccc2C1=O | 3.4 10e4 M-1 s-1 | – | 29.4 µM | – | – | – |
